ChEMBL document CHEMBL1125643, “N-(5-fluorobenzothiazol-2-yl)-2-guanidinothiazole-4-carboxamide. A novel, systemically active antitumor agent effective against 3LL Lewis lung carcinoma” (J Med Chem, 1991)
Where “and” joins values, the source holds several entries; their conditions need not be identical. Identical values can stand only once.

Legend:
[1] = Drug related lethality is percent animals in treated groups dying prior to first tumor related death in untreated groups measured in BDF1 mice after ip administration at 6.25 mg/kg dose; type: toxicity, organism-based; parameters: dose 6.25 mg/kg, route intraperitoneal; settings: BDF1, mus sp., in vivo, read-out: Lethality
How it was run: (§1)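 Female BDF1 mice (18–20 g) were implanted in the lateral tail vein with 6×10^5 log-phase 3LL cells in 0.20 mL RPMI 1640 and then randomized, seven per group. Drug was dissolved in DMSO (20% of final volume) and diluted with sterile saline to a fine suspension. Mice received 200 μL ip daily from day 2 to day 9 (8 treatments) and were monitored daily. Lethality counted deaths before the first tumor-related control death.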

[2] = Drug related lethality is percent animals in treated groups dying prior to first tumor related death in untreated groups measured in BDF1 mice after po administration at 400 mg/kg dose; type: toxicity, organism-based; parameters: dose 400 mg/kg, route oral; settings: BDF1, mus sp., in vivo, read-out: Lethality
How it was run: (§2)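 Female BDF1 mice (18–20 g) were implanted in the tail vein with 6×10^5 3LL cells in 0.20 mL RPMI 1640, seven per group. Drug was dissolved in DMSO (20% final) and diluted with saline to a fine suspension. Mice were dosed orally, 200 μL, from day 2 to day 9 (8 treatments). Lethality is the percentage of treated mice dying before the first tumor-related death among untreated controls.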

[3] = Drug related lethality is percent animals in treated groups dying prior to first tumor related death in untreated groups measured in BDF1 mice after po administration at 50 mg/kg dose; type: toxicity, organism-based; parameters: dose 50 mg/kg, route oral; settings: BDF1, mus sp., in vivo, read-out: Lethality; how it was run: as §2
Mus sp. [4] = experiment: In vivo activity measured against 3LL metastasis in BDF1 mice after ip administration at 100 mg/kg dose, dosing on days 2-8 after tumor challenge; type: functional; settings: route intraperitoneal
How it was run: (§3)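 Female BDF1 mice (18–20 g) given 6×10^5 log-phase 3LL cells iv via tail vein in 0.20 mL RPMI 1640, randomized, 7 per group. Drug freshly dissolved in DMSO (20% of final volume) and diluted with sterile saline to a fine suspension. Dosed 200 μL ip or po, 8 treatments from day 2. Survival monitored daily. %T/C = MST treated/MST control × 100, given as mean (s.e.) over repeat experiments.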

Mus sp. [5] = experiment: In vivo activity measured against 3LL metastasis in BDF1 mice after ip administration at 12.5 mg/kg dose, dosing on days 2-8 after tumor challenge; type: functional; settings: route intraperitoneal; how it was run: as §3
Mus sp. [6] = experiment: In vivo activity measured against 3LL metastasis in BDF1 mice after ip administration at 200 mg/kg dose, dosing on days 2-8 after tumor challenge; type: functional; settings: route intraperitoneal; how it was run: as §3
Mus sp. [7] = experiment: In vivo activity measured against 3LL metastasis in BDF1 mice after ip administration at 25 mg/kg dose, dosing on days 2-8 after tumor challenge; type: functional; settings: route intraperitoneal; how it was run: as §3
[8] = Drug related lethality is percent animals in treated groups dying prior to first tumor related death in untreated groups measured in BDF1 mice after ip administration at 400 mg/kg dose; type: toxicity, organism-based; parameters: dose 400 mg/kg, route intraperitoneal; settings: BDF1, mus sp., in vivo, read-out: Lethality; how it was run: as §1
Mus sp. [9] = experiment: In vivo activity measured against 3LL metastasis in BDF1 mice after ip administration at 50 mg/kg dose, dosing on days 2-8 after tumor challenge; type: functional; settings: route intraperitoneal; how it was run: as §3
Mus sp. [10] = experiment: In vivo activity measured against 3LL metastasis in BDF1 mice after ip administration at 6.25 mg/kg dose, dosing on days 2-8 after tumor challenge; type: functional; settings: route intraperitoneal; how it was run: as §3
Mus sp. [11] = experiment: In vivo activity measured against 3LL metastasis in BDF1 mice after po administration at 200 mg/kg dose, dosing on days 2-8 after tumor challenge; type: functional; how it was run: as §3
Mus sp. [12] = experiment: In vivo activity measured against 3LL metastasis in BDF1 mice after po administration at 25 mg/kg dose, dosing on days 2-8 after tumor challenge; type: functional; how it was run: as §3
[13] = Drug related lethality is percent animals in treated groups dying prior to first tumor related death in untreated groups measured in BDF1 mice after po administration at 100 mg/kg dose; type: toxicity, organism-based; parameters: dose 100 mg/kg, route oral; settings: BDF1, mus sp., in vivo, read-out: Lethality; how it was run: as §2
[14] = Drug related lethality is percent animals in treated groups dying prior to first tumor related death in untreated groups measured in BDF1 mice after po administration at 12.5 mg/kg dose; type: toxicity, organism-based; parameters: dose 12.5 mg/kg, route oral; settings: BDF1, mus sp., in vivo, read-out: Lethality; how it was run: as §2
[15] = Drug related lethality is percent animals in treated groups dying prior to first tumor related death in untreated groups measured in BDF1 mice after po administration at 200 mg/kg dose; type: toxicity, organism-based; parameters: dose 200 mg/kg, route oral; settings: BDF1, mus sp., in vivo, read-out: Lethality; how it was run: as §2
[16] = Drug related lethality is percent animals in treated groups dying prior to first tumor related death in untreated groups measured in BDF1 mice after po administration at 25 mg/kg dose; type: toxicity, organism-based; parameters: dose 25 mg/kg, route oral; settings: BDF1, mus sp., in vivo, read-out: Lethality; how it was run: as §2
[17] = Drug related lethality is percent animals in treated groups dying prior to first tumor related death in untreated groups measured in BDF1 mice after ip administration at 100 mg/kg dose; type: toxicity, organism-based; parameters: dose 100 mg/kg, route intraperitoneal; settings: BDF1, mus sp., in vivo, read-out: Lethality; how it was run: as §1
[18] = Drug related lethality is percent animals in treated groups dying prior to first tumor related death in untreated groups measured in BDF1 mice after ip administration at 12.5 mg/kg dose; type: toxicity, organism-based; parameters: dose 12.5 mg/kg, route intraperitoneal; settings: BDF1, mus sp., in vivo, read-out: Lethality; how it was run: as §1
[19] = Drug related lethality is percent animals in treated groups dying prior to first tumor related death in untreated groups measured in BDF1 mice after ip administration at 200 mg/kg dose; type: toxicity, organism-based; parameters: dose 200 mg/kg, route intraperitoneal; settings: BDF1, mus sp., in vivo, read-out: Lethality; how it was run: as §1
[20] = Drug related lethality is percent animals in treated groups dying prior to first tumor related death in untreated groups measured in BDF1 mice after ip administration at 25 mg/kg dose; type: toxicity, organism-based; parameters: dose 25 mg/kg, route intraperitoneal; settings: BDF1, mus sp., in vivo, read-out: Lethality; how it was run: as §1
Mus sp. [21] = experiment: In vivo activity measured against 3LL metastasis in BDF1 mice after po administration at 50 mg/kg dose, dosing on days 2-8 after tumor challenge; type: functional; how it was run: as §3
Mus sp. [22] = experiment: In vivo activity was measured against 3LL metastasis in BDF1 mice after po administration at 100 mg/kg dose, dosing on days 2-8 after tumor challenge; type: functional; how it was run: as §3
[23] = Drug related lethality is percent animals in treated groups dying prior to first tumor related death in untreated groups measured in BDF1 mice after ip administration at 50 mg/kg dose; type: toxicity, organism-based; parameters: dose 50 mg/kg, route intraperitoneal; settings: BDF1, mus sp., in vivo, read-out: Lethality; how it was run: as §1
[24] = Drug related lethality is percent animals in treated groups dying prior to first tumor related death in untreated groups measured in BDF1 mice after ip administration at 400 mg/kg dose days 3 after tumor challenge; settings: BDF1, mus sp., in vivo
[25] = Drug related lethality is percent animals in treated groups dying prior to first tumor related death in untreated groups measured in BDF1 mice after ip administration at 300 mg/kg dose days 3 after tumor challenge; settings: BDF1, mus sp., in vivo
[26] = Drug related lethality is percent animals in treated groups dying prior to first tumor related death in untreated groups measured in BDF1 mice after iv administration at 10 mg/kg dose 3 days after tumor challenge; type: toxicity, organism-based; parameters: dose 10 mg/kg, route intravenous; settings: BDF1, mus sp., in vivo, read-out: Lethality
[27] = Drug related lethality is percent animals in treated groups dying prior to first tumor related death in untreated groups measured in BDF1 mice after iv administration at 15 mg/kg dose 3 days after tumor challenge; type: toxicity, organism-based; parameters: dose 15 mg/kg, route intravenous; settings: BDF1, mus sp., in vivo, read-out: Lethality
[28] = Drug related lethality is percent animals in treated groups dying prior to first tumor related death in untreated groups measured in BDF1 mice after iv administration at 18 mg/kg dose 3 days after tumor challenge; type: toxicity, organism-based; parameters: dose 18 mg/kg, route intravenous; settings: BDF1, mus sp., in vivo, read-out: Lethality
[29] = Drug related lethality is percent animals in treated groups dying prior to first tumor related death in untreated groups measured in BDF1 mice after iv administration at 2.5 mg/kg dose 3 days after tumor challenge; type: toxicity, organism-based; parameters: dose 2.5 mg/kg, route intravenous; settings: BDF1, mus sp., in vivo, read-out: Lethality
Mus sp. [30] = experiment: In vivo activity against 3LL metastasis in BDF1 mice after iv administration at 10 mg/kg dose, dosing on days 3 after tumor challenge; type: functional
Mus sp. [31] = experiment: In vivo activity against 3LL metastasis in BDF1 mice after iv administration at 18 mg/kg dose, dosing on days 3 after tumor challenge; type: functional
[32] = Drug related lethality is percent animals in treated groups dying prior to first tumor related death in untreated groups measured in BDF1 mice after iv administration at 20 mg/kg dose 3 days after tumor challenge; type: toxicity, organism-based; parameters: dose 20 mg/kg, route intravenous; settings: BDF1, mus sp., in vivo, read-out: Lethality
[33] = Drug related lethality is percent animals in treated groups dying prior to first tumor related death in untreated groups measured in BDF1 mice after iv administration at 25 mg/kg dose 3 days after tumor challenge; type: toxicity, organism-based; parameters: dose 25 mg/kg, route intravenous; settings: BDF1, mus sp., in vivo, read-out: Lethality
[34] = Drug related lethality is percent animals in treated groups dying prior to first tumor related death in untreated groups measured in BDF1 mice after iv administration at 30 mg/kg dose 3 days after tumor challenge; type: toxicity, organism-based; parameters: dose 30 mg/kg, route intravenous; settings: BDF1, mus sp., in vivo, read-out: Lethality
[35] = Drug related lethality is percent animals in treated groups dying prior to first tumor related death in untreated groups measured in BDF1 mice after iv administration at 5 mg/kg dose 3 days after tumor challenge; type: toxicity, organism-based; parameters: dose 5 mg/kg, route intravenous; settings: BDF1, mus sp., in vivo, read-out: Lethality
Mus sp. [36] = experiment: In vivo activity measured against 3LL metastasis in BDF1 mice after iv administration at 15 mg/kg dose, dosing on days 3 after tumor challenge; type: functional
Mus sp. [37] = experiment: In vivo activity measured against 3LL metastasis in BDF1 mice after iv administration at 2.5 mg/kg dose, dosing on days 3 after tumor challenge; type: functional
Mus sp. [38] = experiment: In vivo activity measured against 3LL metastasis in BDF1 mice after iv administration at 20 mg/kg dose, dosing on days 3 after tumor challenge; type: functional
Mus sp. [39] = experiment: In vivo activity measured against 3LL metastasis in BDF1 mice after iv administration at 25 mg/kg dose, dosing on days 3 after tumor challenge; type: functional
Mus sp. [40] = experiment: In vivo activity measured against 3LL metastasis in BDF1 mice after iv administration at 5 mg/kg dose, dosing on days 3 after tumor challenge; type: functional

N=C(N)Nc1nc(C(=O)Nc2nc3cc(F)ccc3s2)cs1
mortality [1]: 0%
mortality [2]: 45.7%
mortality [3]: 2%
T/C (Mus sp. [4]): 160.7%
T/C (Mus sp. [5]): 149.3%
T/C (Mus sp. [6]): 179.7%
T/C (Mus sp. [7]): 153.8%
mortality [8]: 42.9%
T/C (Mus sp. [9]): 153%
T/C (Mus sp. [10]): 112.7%
T/C (Mus sp. [11]): 119% and 150.3%
T/C (Mus sp. [12]): 127%
mortality [13]: 5.7%
mortality [14]: 0%
mortality [15]: 22.7%
mortality [16]: 1.78%
mortality [17]: 0%
mortality [18]: 0%
mortality [19]: 14.3%
mortality [20]: 0%
T/C (Mus sp. [21]): 140.4%
T/C (Mus sp. [22]): 157.7%
mortality [23]: 0.43%

O=P1(N(CCCl)CCCl)NCCCO1 (stereo not given) [CYCLOPHOSPHAMIDE ANHYDROUS]
mortality [24]: 14%
mortality [25]: 0%

COc1cccc2c1C(=O)c1c(O)c3c(c(O)c1C2=O)C[C@@](O)(C(=O)CO)C[C@@H]3O[C@H]1C[C@H](N)[C@H](O)[C@H](C)O1 [DOXORUBICIN]
mortality at 72 h [26]: 0%
mortality at 72 h [27]: 21%
mortality at 72 h [28]: 0%
mortality at 72 h [29]: 0%
T/C (Mus sp. [30]): 137%
T/C (Mus sp. [31]): 191%
mortality at 72 h [32]: 15%
mortality at 72 h [33]: 72%
mortality at 72 h [34]: 100%
mortality at 72 h [35]: 0%
T/C (Mus sp. [36]): 215%
T/C (Mus sp. [37]): 120%
T/C (Mus sp. [38]): 189%
T/C (Mus sp. [39]): 197%
T/C (Mus sp. [40]): 115%
